# Assay results published in ChEMBL document CHEMBL4425124, “Structure-Activity Relationship Studies on Tetrahydroisoquinoline Derivatives: [4'-(6,7-Dimethoxy-3,4-dihydro-1H-isoquinolin-2-ylmethyl)biphenyl-4-ol] (MC70) Conjugated through Flexible Alkyl Chains with Furazan Moieties Gives Rise to Potent and Selective Ligands of P-glycoprotein” (J Med Chem, 2016).
# Experiments:
# [1] = target: T1, Broad substrate specificity ATP-binding cassette transporter ABCG2 (Homo sapiens, UniProt Q9UNQ0); assay: Inhibition of BCRP (unknown origin)
# T1 sequence (Q9UNQ0 whole entry): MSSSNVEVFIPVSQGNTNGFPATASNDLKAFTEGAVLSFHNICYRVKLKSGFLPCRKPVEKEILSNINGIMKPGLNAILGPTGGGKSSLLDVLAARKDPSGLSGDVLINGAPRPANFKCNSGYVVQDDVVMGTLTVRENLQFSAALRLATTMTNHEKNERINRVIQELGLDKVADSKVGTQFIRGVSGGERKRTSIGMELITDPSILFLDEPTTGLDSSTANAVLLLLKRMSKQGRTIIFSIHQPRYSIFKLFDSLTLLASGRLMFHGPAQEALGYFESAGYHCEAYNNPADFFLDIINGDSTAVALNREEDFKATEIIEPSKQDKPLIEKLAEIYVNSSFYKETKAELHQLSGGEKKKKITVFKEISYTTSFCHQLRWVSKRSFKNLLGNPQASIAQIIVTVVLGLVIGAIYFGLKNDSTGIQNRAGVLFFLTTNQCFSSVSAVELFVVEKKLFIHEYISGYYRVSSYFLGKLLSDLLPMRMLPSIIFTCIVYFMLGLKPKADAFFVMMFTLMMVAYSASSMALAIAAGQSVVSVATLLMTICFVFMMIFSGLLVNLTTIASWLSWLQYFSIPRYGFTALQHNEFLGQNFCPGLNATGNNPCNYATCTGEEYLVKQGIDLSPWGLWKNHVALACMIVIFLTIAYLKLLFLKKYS
# P-gp (ABCB1) = P-gp (ABCB1) (Homo sapiens, UniProt P08183); assay: Substrate activity at p-gp in human Caco2 cells assessed as ratio of apparent permeability across basolateral to apical over apical to basolateral side at 100 uM after 120 mins by UV-Vis spectroscopy; format: ADME, cell-based; details: Caco-2
# Procedure, shortened: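 Caco-2 monolayers cultured 21 days, with TEER checked before and after the experiment. Compounds at 100 μM in HBSS pH 7.4, applied apical or basolateral, 120 min at 37 °C after 30 min buffer preincubation. Acceptor concentration measured by UV–vis. Papp = [VA/(area×time)]×([drug]acceptor/[drug]initial), area 0.11 cm², 7200 s. Two independent experiments.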
# MDCK [2] = assay: Cytotoxicity against MDCK cells expressing MDR1 assessed as inhibition of cell proliferation at 1 uM after 24 hrs by MTT assay; format: ADME, cell-based, Canis lupus familiaris; details: dog
# Procedure, shortened: (§1)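 MTT growth assay. 30000 cells/well seeded on day 1; drugs added on day 2 over 0.1–100 μM, with solvent (ethanol, DMSO) controls. After 24 or 48 h, MTT 0.5 mg/mL for 3 h at 37 °C. Formazan dissolved in DMSO, absorbance read at 570 and 630 nm.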
# MDCK [3] = assay: Cytotoxicity against MDCK cells expressing MDR1 assessed as inhibition of cell proliferation at 0.1 uM after 48 hrs by MTT assay; format: ADME, cell-based, Canis lupus familiaris; details: dog; procedure, shortened: as §1
# [4] = target: T2, ATP-dependent translocase ABCB1 (Homo sapiens, UniProt P08183); assay: Inhibition of MDR1 (unknown origin) expressed in MDCK cells assessed as decrease in calcein-AM transport after 30 mins by fluorescence assay; format: cell-based
# Procedure, shortened: (§2)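 MDCK-MDR1 or MDCK-MRP1 cells (50,000/well) grown to confluence overnight. Compounds in medium preincubated 30 min at 37 °C, then calcein-AM (2.5 μM final, in PBS) added for 30 min. Three ice-cold PBS washes; fluorescence read at ex 485/em 535 nm. Increase over untreated basal fluorescence fitted against log[dose] for EC50. Mean of three independent experiments, duplicate samples.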
# [5] = target: T2, ATP-dependent translocase ABCB1; assay: Activation of MDR1 (unknown origin) ATPase activity expressed in MDCK cells assessed as decrease in ATP level after 2 hrs by ATPlite assay; format: cell-based
# Procedure, shortened: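 MDCK-MDR1 cells seeded at 2x10⁴/well, grown overnight at 37 °C, 5% CO₂, then exposed to test compounds in complete medium at varying concentrations for 2 h. Cells lysed, luciferase substrate added, 10 min dark adaptation, luminescence read as cellular ATP level. Mean of three independent experiments, duplicate samples.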
# [6] = target: Multidrug resistance-associated protein 1 (Homo sapiens, UniProt P33527); assay: Inhibition of MRP1 (unknown origin) expressed in MDCK cells assessed as decrease in calcein-AM transport at 10^-4 M after 30 mins by fluorescence assay; format: cell-based; details: 0.5 h, 100 µM; procedure, shortened: as §2
# MCF7 = assay: Cytotoxicity against human MCF7 cells assessed as inhibition of cell proliferation at 0.1 uM after 24 hrs by MTT assay; format: cell-based; details: mcf7, 24 h; procedure, shortened: as §1
# P-gp (ABCB1), sequence (P08183 whole entry): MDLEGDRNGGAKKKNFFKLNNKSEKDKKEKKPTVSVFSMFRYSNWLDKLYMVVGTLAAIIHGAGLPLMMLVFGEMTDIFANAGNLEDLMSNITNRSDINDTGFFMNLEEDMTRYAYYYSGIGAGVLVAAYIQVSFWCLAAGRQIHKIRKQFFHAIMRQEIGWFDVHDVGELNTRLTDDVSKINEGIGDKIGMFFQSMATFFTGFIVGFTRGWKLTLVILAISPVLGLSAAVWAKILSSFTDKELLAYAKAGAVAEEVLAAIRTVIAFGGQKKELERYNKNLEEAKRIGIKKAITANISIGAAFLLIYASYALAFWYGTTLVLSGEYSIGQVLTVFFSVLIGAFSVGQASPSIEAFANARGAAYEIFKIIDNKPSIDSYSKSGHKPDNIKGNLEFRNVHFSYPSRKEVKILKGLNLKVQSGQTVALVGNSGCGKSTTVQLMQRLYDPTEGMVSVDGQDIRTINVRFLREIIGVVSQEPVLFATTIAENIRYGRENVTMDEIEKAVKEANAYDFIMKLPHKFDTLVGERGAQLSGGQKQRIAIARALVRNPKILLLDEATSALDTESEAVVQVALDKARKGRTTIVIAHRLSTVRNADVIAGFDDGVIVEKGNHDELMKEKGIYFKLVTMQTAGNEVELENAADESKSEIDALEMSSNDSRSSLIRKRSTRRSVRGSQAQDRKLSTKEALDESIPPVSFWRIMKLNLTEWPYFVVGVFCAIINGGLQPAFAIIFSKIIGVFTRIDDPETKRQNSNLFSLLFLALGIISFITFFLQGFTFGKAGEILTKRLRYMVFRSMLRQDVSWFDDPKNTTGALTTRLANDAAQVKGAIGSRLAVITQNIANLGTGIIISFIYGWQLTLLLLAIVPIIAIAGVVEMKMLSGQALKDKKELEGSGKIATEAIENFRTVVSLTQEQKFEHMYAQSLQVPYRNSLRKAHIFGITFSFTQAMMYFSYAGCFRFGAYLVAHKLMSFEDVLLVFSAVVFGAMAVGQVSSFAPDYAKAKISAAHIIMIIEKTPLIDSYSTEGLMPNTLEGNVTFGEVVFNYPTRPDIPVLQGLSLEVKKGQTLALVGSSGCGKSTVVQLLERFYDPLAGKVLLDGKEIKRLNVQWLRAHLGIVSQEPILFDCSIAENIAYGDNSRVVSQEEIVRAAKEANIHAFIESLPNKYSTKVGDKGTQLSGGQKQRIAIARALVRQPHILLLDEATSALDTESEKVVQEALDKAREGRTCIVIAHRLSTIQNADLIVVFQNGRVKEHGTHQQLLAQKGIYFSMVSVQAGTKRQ
# T2 sequence (P08183 whole entry): as above
# Multidrug resistance-associated protein 1, sequence (P33527 whole entry): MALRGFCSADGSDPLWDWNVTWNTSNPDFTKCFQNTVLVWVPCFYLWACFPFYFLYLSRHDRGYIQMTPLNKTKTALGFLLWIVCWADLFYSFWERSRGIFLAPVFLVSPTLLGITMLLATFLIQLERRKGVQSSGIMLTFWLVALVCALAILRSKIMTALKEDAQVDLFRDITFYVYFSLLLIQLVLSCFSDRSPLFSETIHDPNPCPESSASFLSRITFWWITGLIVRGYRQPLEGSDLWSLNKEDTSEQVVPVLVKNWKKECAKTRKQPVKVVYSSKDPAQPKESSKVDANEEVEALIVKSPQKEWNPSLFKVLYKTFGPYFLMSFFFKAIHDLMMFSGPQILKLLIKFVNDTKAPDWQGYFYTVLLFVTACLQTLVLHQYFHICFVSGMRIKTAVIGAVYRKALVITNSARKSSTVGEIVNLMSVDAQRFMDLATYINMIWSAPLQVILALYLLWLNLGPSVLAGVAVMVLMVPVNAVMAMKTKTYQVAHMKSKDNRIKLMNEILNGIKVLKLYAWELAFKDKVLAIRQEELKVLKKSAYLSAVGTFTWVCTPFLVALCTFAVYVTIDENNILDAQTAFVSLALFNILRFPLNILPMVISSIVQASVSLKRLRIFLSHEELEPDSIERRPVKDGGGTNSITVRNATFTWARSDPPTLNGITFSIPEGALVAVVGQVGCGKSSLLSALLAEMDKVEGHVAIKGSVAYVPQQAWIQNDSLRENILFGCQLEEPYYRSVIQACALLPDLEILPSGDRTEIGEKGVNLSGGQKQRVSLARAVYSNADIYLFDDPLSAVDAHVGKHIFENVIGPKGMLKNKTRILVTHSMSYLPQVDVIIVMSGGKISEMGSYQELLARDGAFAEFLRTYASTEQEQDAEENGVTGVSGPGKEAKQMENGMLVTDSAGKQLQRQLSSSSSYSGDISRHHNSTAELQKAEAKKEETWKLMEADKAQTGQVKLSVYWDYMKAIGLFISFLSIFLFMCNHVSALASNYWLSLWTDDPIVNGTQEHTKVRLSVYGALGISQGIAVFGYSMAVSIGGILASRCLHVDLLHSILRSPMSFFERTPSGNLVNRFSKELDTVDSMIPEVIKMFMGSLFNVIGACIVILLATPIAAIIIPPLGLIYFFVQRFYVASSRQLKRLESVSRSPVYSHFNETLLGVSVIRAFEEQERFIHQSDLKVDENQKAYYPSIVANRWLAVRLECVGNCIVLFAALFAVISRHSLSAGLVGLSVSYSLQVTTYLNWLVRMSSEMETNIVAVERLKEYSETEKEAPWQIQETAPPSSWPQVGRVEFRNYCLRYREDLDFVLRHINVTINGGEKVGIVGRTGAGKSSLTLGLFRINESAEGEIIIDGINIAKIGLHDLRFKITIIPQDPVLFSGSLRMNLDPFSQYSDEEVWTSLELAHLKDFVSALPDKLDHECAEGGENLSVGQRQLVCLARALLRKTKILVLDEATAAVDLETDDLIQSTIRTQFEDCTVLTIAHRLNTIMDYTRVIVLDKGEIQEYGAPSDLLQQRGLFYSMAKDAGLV
"efflux ratio at 2 h, 100 µM (P-gp (ABCB1))",EC50 [4] [nM],Activity [5],inhibition (INH) [6],SMILES,EC50 [1] [nM],Activity (MDCK [2]),Activity (MDCK [3]),Activity (MCF7)
4.9,290,Not Active,Not Active,COc1cc2c(cc1OC)CN(Cc1ccc(-c3ccc(OCCOc4nonc4OCc4ccccc4)cc3)cc1)CC2,,,,
4,350,Not Active,Not Active,COc1cc2c(cc1OC)CN(Cc1ccc(-c3ccc(OCCCOc4nonc4C)cc3)cc1)CC2,,,,
3,290,Not Active,Not Active,COc1cc2c(cc1OC)CN(Cc1ccc(-c3ccc(OCCCCOc4nonc4OC)cc3)cc1)CC2,,,,
2.5,380,Not Active,Not Active,COc1cc2c(cc1OC)CN(Cc1ccc(-c3ccc(OCCCOc4nonc4S(=O)(=O)c4ccccc4)cc3)cc1)CC2,,,,
3.8,1180,Not Active,Not Active,COc1cc2c(cc1OC)CN(Cc1ccc(-c3ccc(OCCCOc4nonc4Oc4ccccc4)cc3)cc1)CC2,,,,
4.7,1170,Not Active,Not Active,COc1cc2c(cc1OC)CN(Cc1ccc(-c3ccc(OCCCOc4nonc4Sc4ccccc4)cc3)cc1)CC2,,,,
20,3300,Not Active,Not Active,COc1cc2c(cc1OC)CN(Cc1ccc(-c3ccc(OCCCOc4nonc4-c4ccccc4)cc3)cc1)CC2,,,,

# The remaining lines, values behind:
SMILES,"efflux ratio at 2 h, 100 µM (P-gp (ABCB1))",EC50 [4] [nM],Activity [5],inhibition (INH) [6],EC50 [1] [nM],Activity (MDCK [2]),Activity (MDCK [3]),Activity (MCF7)
COc1cc2c(cc1OC)CN(Cc1ccc(-c3ccc(OCCCOc4nonc4OCc4ccccc4)cc3)cc1)CC2,3,0.97,Not Active,Not Active,> 100000,Non-Toxic,Toxic,Toxic
COc1cc2c(cc1OC)CN(Cc1ccc(-c3ccc(OCCOc4nonc4[S+]([O-])c4ccccc4)cc3)cc1)CC2 (configuration not stated),4.6,0.9,Not Active,Not Active,> 100000,Non-Toxic,Toxic,Toxic
COc1cc2c(cc1OC)CN(Cc1ccc(-c3ccc(OCCCOc4nonc4C#N)cc3)cc1)CC2,4.9,1050,Not Active,Not Active,,,,
COc1cc2c(cc1OC)CN(Cc1ccc(-c3ccc(OCCCOc4nonc4OC)cc3)cc1)CC2,3.2,54,Not Active,Not Active,,,,
COc1cc2c(cc1OC)CN(Cc1ccc(-c3ccc(OCCCOc4nonc4[S+]([O-])c4ccccc4)cc3)cc1)CC2 (configuration not stated),2.6,1.3,Not Active,Not Active,> 100000,Non-Toxic,Toxic,Toxic
COc1cc2c(cc1OC)CN(Cc1ccc(-c3ccc(OCCOc4nonc4OC)cc3)cc1)CC2,3.2,0.6,Active,Not Active,> 100000,Non-Toxic,Toxic,Toxic
COc1cc2c(cc1OC)CN(Cc1ccc(-c3ccc(OCCOc4nonc4C#N)cc3)cc1)CC2,4.7,1200,Not Active,Not Active,,,,
